# Screening results deposited in PubChem BioAssay by several laboratories.
# MPTP inh = permeability transition pore inhibition | isolated mouse mitochondria, Ca2+ swelling absorbance, 30 min | inhibition, % at 10 µM | actives 1.4% (n = 360,000);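 active = inhibition of 50% or more, scaled per plate between neutral and stimulator controls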;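 also: 0% = DMSO wells given calcium and 100% = 1 mM EGTA wells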
# DAGLB inh = diacylglycerol lipase beta (human) inhibition. inhibition, % at 5.17 µM. HEK293T DAGLB membrane lysate, EnzChek fluorogenic substrate. Q8NCG7. actives 0.059% (n = 340,000); in the data active = inhibition above about 34%;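 also: 0% = enzyme with vehicle and 100% = wells lacking enzyme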
# Target sequence (Q8NCG7 whole entry, looked up): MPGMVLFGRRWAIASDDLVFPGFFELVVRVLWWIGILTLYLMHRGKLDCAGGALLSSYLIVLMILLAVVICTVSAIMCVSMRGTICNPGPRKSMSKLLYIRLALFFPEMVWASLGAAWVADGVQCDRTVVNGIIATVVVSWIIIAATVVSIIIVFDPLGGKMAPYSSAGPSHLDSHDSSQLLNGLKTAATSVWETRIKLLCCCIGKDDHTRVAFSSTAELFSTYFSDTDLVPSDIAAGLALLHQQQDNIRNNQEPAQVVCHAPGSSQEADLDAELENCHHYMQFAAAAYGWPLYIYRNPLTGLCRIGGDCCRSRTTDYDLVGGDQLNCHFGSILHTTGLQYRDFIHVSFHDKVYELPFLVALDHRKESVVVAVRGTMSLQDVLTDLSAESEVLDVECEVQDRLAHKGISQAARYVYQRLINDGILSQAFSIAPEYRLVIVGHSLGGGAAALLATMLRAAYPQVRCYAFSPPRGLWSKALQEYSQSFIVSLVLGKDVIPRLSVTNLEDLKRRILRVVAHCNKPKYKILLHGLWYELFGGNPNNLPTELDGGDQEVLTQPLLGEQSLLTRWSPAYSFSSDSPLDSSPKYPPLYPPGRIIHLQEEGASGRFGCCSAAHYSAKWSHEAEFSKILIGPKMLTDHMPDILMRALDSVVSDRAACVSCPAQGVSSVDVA
# TAAR1 agonist = agonists of human TAAR1. CHO RD-HGA16 TAAR1, Fluo-8 calcium fluorescence; vehicle wells 0%, saturating PEA agonist 100%. actives 0.99% (n = 360,000). Q96RJ0. activation, % at 3 µM. AID 624467;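 active = activation above the mean activation of all test compounds in the run plus 3 SD, cut at about 38% in these data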
#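 Signal – calcium-sensitive Fluo-8 signal, excitation 470-495, emission 515-575 nm · System – RD-HGA16 (CHO) cells co-expressing Gα16 and hTAAR1 · Incubation – 17-24 h seeding, 75 min 37 °C dye, 30 min RT · Compound dosing – 3 µM single concentration · Repeats – no replicates (n 1)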
# GPR7 antag = antagonists of human GPR7 (neuropeptides B/W receptor 1); P48145; GPR7-expressing cells, fluorescence antagonist assay; inhibition, % at 4.4 µM; actives 1.1% (n = 290,000); AID 1861; in the data active = inhibition above about 16%, passing the limit was not always enough;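 also: cells stimulated with the agonist NPW; 0% = agonist with vehicle and 100% = vehicle without agonist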
# TAAR1 antagonist = human TAAR1 antagonism | AID 624466 | Q96RJ0 | CHO RD-HGA16 TAAR1, Fluo-8 calcium fluorescence, antagonist | inhibition, % at 3 µM | actives 1.5% (n = 360,000);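 active = inhibition above a per-plate cutoff, the mean inhibition of test compounds on that plate plus 3 SD, cut at about 49% in these data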;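 also: 0% = DMSO plus EC80 beta-PEA response and 100% = DMSO alone without agonist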
#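 Test system – hTAAR1-expressing CHO RD-HGA16 cells, Gα16-coupled · Also added – β-PEA at EC80 concentration, post-compound challenge · Compound – 3 µM, single point · Incubation – dye loading 75 min at 37 °C, then 30 min room temperature · Measured by – Fluo-8 intracellular calcium dye fluorescence, real-time kinetic reads · Benchmarks – vehicle and agonist controls · Replicates – singlicate, one well per test compound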
# GPR7 antag cf = confirmation of human GPR7 antagonists; AID 1952; shares compounds with GPR7 antag; inhibition, % at 4.4 µM; actives 52% (n = 2,400); GPR7-expressing cells, calcium fluorescence antagonist mode; in the data active = inhibition above about 24%;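 also: stimulated with the GPR7 agonist NPW; 0% = agonist plus vehicle and 100% = vehicle alone without agonist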
# MCHR1 antagonist = MCHR1 (human) antagonism in GPR7 counter-screen. shares compounds with GPR7 antag. MCHR1-expressing cells, fluorescence antagonist assay. inhibition, % at 4.4 µM. actives 62% (n = 2,400). AID 2148; in the data active = inhibition above about 22%;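 also: 0% = vehicle with agonist and 100% = vehicle without agonist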
# * hit, by the source's call; . = no result shown. Only some compounds are listed: those with a hit (about 4% of all), similar ones and a draw of the others.
SMILES,MPTP inh,DAGLB inh,TAAR1 agonist,GPR7 antag,TAAR1 antagonist,GPR7 antag cf,MCHR1 antagonist
CN(Cc1cccc(Cl)c1)C(=O)C1CCC(=O)N(C2CC2)C1 (centres undefined),1,-1,4,23*,-8,-9,12
O=C(N/N=C/c1c[nH]c2ccccc12)c1cc(Cl)ccc1O,0,4,7,36*,9,10,27*
Cc1ccc(-n2nnnc2SCC(=O)Nc2ccc3c(c2)OCCO3)cc1C,2,-3,10,21*,1,9,5
COc1cc(CC2COC(=O)C2Cc2ccc(O)c(OC)c2)ccc1O (centres undefined),.,.,5,.,-1,.,.
CCC(C)Sc1nc2c(c(=O)[nH]1)C(c1cccs1)C1=C(CCCC1=O)N2 (centres undefined),0,-1,2,32*,-27,25*,30*
CCCCc1ccc(S(=O)(=O)NC(=O)C2(C)CCN2C(=O)c2cccc(F)c2)cc1 (centres undefined),0,.,2,.,-22,.,.
CCCc1cc2c(O)ccc(O)c2c(=O)o1,.,.,-1,.,-12,.,.
COc1ccc(CC(=O)NC(=S)Nc2ccc(S(=O)(=O)NC(C)(C)C)cc2)cc1,-4,-1,53*,49*,31,72*,70*
COCc1[nH]nc2c1C(c1cccc(C(F)(F)F)c1)N(c1ccccc1)C2=O (centres undefined),.,.,-1,.,-27,.,.
OC(COc1ccc(F)cc1Cl)CN1CCC(Cc2ccccc2)CC1 (centres undefined),4,-3,34,42*,12,21,43*
O=C(NS(=O)(=O)c1ccccc1[N+](=O)[O-])[C@H]1O[C@@H](n2ccc(=O)[nH]c2=O)[C@H](O)[C@@H]1O,.,.,1,.,-24,.,.
CCN(CC)CC(O)Cn1c(C)c(-c2ccccc2)c2cc([N+](=O)[O-])ccc21 (centres undefined),-1,2,30,41*,11,45*,48*
O=C(CN1C(=O)COc2ccc(S(=O)(=O)N3CCCC3)cc21)NC1CCCCCCC1,.,.,.,27*,.,-3,5
Cc1cccc(N(CC(=O)Nc2ccccc2F)S(C)(=O)=O)c1,1,-1,6,27*,-8,10,4
COc1ccc(CNC(=O)c2nnn(Cc3ccc(OC)cc3)c2N)cc1,0,-2,8,-8,11,.,.
O=C(Cc1ccc([N+](=O)[O-])cc1)Nc1ccc2c(c1)CCC2,2,-2,3,22*,-12,24,27*
COc1ccc(-n2c(=S)[nH]c3cc(C(=O)Nc4ccccc4OC)ccc3c2=O)c(OC)c1,-1,1,3,31*,20,24*,46*
Cc1cc(=O)oc2c3c(cc(OCC(=O)Nc4cccnc4)c12)OC(C)(C)CC3,1,-2,1,4,37,.,.
O=C1NC(=O)/C(=C/c2ccc(O)cc2)S1,0,1,10,2,4,.,.
COc1ccccc1CNC(=O)CN(C)Cc1ccc(SC)cc1,0,-2,3,26*,0,37*,36*
Cc1ccc(-c2cc(C(=O)NCC3(N(C)C)CCCCC3)c3ccccc3n2)o1,0,-2,1,.,14,.,.
S=C(NCc1ccncc1)Nc1cccc(Cl)c1,4,-2,6,-12,4,.,.
O=C(Nc1ccc(-n2nncc2-c2ccco2)cc1)c1ccc(F)cc1,1,4,8,22*,15,40*,73*
CN(c1ccc(C(=O)NC2CCCC2)cc1)S(=O)(=O)c1ccc(Cl)cc1,0,-6,1,33*,-5,24,16
CCOc1ccc2nc3ccc4[nH]onc4c3c2c1,42,-2,-2,28*,26,48*,46*
O=[N+]([O-])c1ccc(N2CCN(Cc3cccc([N+](=O)[O-])c3)CC2)cc1,1,-3,0,37*,20,56*,63*
